≈ marks a conversion by molar mass, not a printed value.
What was measured:
Benjaminiella = assay: Minimum inhibitory concentration against Benjaminiella poitrassi; format: functional
Outline: (§1)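 Disk diffusion on YPG agar. Yeast suspension from 24 h YPG broth (C. albicans five isolates and Y. lipolytica at 28 °C, B. poitrasii at 37 °C) spread-plated. Filter disks carried a DMSO control or graded compound amounts from 1 mg/mL DMSO stock. Plates incubated 28 °C, 24 h. MIC taken as lowest concentration giving an inhibition zone; triplicate.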

Yarrowia lipolytica = assay: Minimum inhibitory concentration against Yarrowia lipolytica; format: functional; outline: as §1
Candida albicans = assay: Minimum inhibitory concentration against Candida albicans; format: functional; outline: as §1
MCF7 = assay: In vitro antiproliferative activity against MCF-7 cells; format: functional, cell-based; conditions: Homo sapiens
Outline: (§2)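 MEM with 10% heat-inactivated FBS at 37 °C, 5% CO2. Cells seeded at 15 000/well and adhered 24 h. Treated in triplicate for 72 h with 0, 0.1, 1.0 or 10 μM compound from DMSO stock. MTT 1 mg/mL for 4 h at 37 °C, formazan dissolved in 2-propanol, OD 570 nm (630 nm reference). DMSO-only cells set as 100% growth.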

HEp-2 = assay: Antiproliferative activity against HEp-2 cells; format: functional, cell-based; conditions: Homo sapiens; outline: as §2

Row | Compound | MIC (Benjaminiella) | MIC (Yarrowia lipolytica) | MIC (Candida albicans) | IC50 (MCF7) | IC50 (HEp-2)
1 | C[C@H](CCC(=O)NCCNCCNC(=O)CC[C@H](C)[C@H]1CCC2C3C(C[C@@H](O)[C@@]21C)[C@@]1(C)CC[C@@H](O)CC1C[C@H]3O)[C@H]1CCC2C3C(C[C@@H](O)[C@@]21C)[C@@]1(C)CC[C@@H](O)CC1C[C@H]3O (stereo partly drawn) | 0.0113 µM (≈ 0.01 µg/mL) | 0.0113 µM (≈ 0.01 µg/mL) | 0.0113 µM (≈ 0.01 µg/mL) |  | 
2 | C[C@H](CCC(=O)NCCNC(=O)CC[C@H](C)[C@H]1CCC2C3CCC4C[C@H](O)CC[C@]4(C)C3C[C@@H](O)[C@@]21C)[C@H]1CCC2C3CCC4C[C@H](O)CC[C@]4(C)C3C[C@@H](O)[C@@]21C (stereo partly drawn) |  |  |  | 2.2 µM | 2.2 µM
3 | C[C@@H]1C[C@@H]([C@H](O)CC2CC(=O)NC(=O)C2)C(=O)[C@@H](C)C1 [CYCLOHEXIMIDE] | 0.071 µM (≈ 0.02 µg/mL) | 0.106 µM (≈ 0.0298 µg/mL) | > 0.9 µM |  | 
